CASP6 VEID inh – blocks human caspase-6 cleavage activity; P55212; purified caspase-6, Z-VEID-R110 cleavage fluorescence; inhibition, % at 12.5 µM; 350,000 tested, 0.53% active;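 active = mean inhibition across replicates at least about 35%, with every replicate also reaching that limit, limit read from the data; inconclusive = only one of the two criteria met; inactive = neither criterion met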
esBAF inh – blocks esBAF chromatin remodeling in mouse ES cells; Bmi1-luciferase knock-in reporter, 24 h; 100% = twice the neutral-well signal; reporter increase, % at 12.5 µM; 350,000 tested, 2% active; in the data active = activation above about 40%; inconclusive = no clear call, values can overlap the other calls;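 also: a rise in the Bmi1 reporter signal indicates esBAF inhibition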
XiGFP reactiv – activators of X-chromosome reactivation in mouse fibroblasts. XiGFP mouse fibroblasts, % GFP-positive cells imaging, 3 d; cells co-treated with 5-aza-dC sensitizer; scaled so ellipticine positive control = 100%. activation, % at 7.58 µM. AID 743238. 360,000 tested, 0.055% active;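 active = mean normalized replicate activation at least 10% and every replicate at or above 10%; inconclusive = only one of the two criteria met; inactive = mean below 10% and not all replicates reach 10%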
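Schedule: 3 d treatment, 15 min room-temperature fixation; system: 68-5-11 XiGFP fibroblast line; buffer or medium: DMEM plus 5-aza-dC sensitizer; control set: ellipticine 6 µM positive control; compound: one concentration, pinned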
MITF act – activators of MITF-driven TRPM1 promoter activity in SK-MEL-5 cells. activation, % at 12.5 µM. AID 588334. SK-MEL-5 TRPM1-promoter luciferase, 24 h; % of positive control, neutral wells = 0. 300,000 tested, 0.75% active;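 active = mean activation of at least 80% with every replicate also reaching 80%; inconclusive = mean reaches 80% but some replicate falls short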
NSD2 inh – NSD2 (human) methyltransferase inhibition; inhibition, % at 12.5 µM; 310,000 tested, 0.54% active; O96028; AID 743445; NSD2 peptide methylation, AlphaScreen, 120 min; in the data active = inhibition above about 50%
Wnt act – activators of Wnt/beta-catenin signaling | Wnt/beta-catenin reporter cell assay, activator, plate reader | activation, % at 9.35 µM | 300,000 tested, 1.2% active; in the data active = activation above about 30%, passing the limit was not always enough; inconclusive = no clear call, values can overlap the other calls
Hits are given with their value. Sampled rows, rich in hits. Any-hit rate of the full collection: about 3%.

`COc1ccc(-c2cnc(C(O)c3ccc(-c4ccccc4)cc3)[nH]2)cc1` (centres undefined) gave CASP6 VEID inh inactive, esBAF inh inactive, XiGFP reactiv inactive, NSD2 inh inactive and Wnt act inactive.
Screening Cc1ccc(NC(=O)N2CCc3ccccc3C2)cc1 returned esBAF inh 46, MITF act inconclusive and NSD2 inh inactive.
For COC(=O)C[C@H]1CC[C@H]2[C@@H](COC[C@@H](O)CN2S(=O)(=O)c2ccc(F)cc2)O1 the results were esBAF inh inactive and XiGFP reactiv inactive.
`COc1ccc(NC(=O)CN2C(=O)S/C(=C/c3cccn3-c3ccc(C(=O)O)cc3)C2=O)cc1` gave CASP6 VEID inh 71.5, esBAF inh inactive, XiGFP reactiv inactive, MITF act inactive, NSD2 inh inactive and Wnt act inactive.
`COC(=O)C[C@H]1CC[C@H]2[C@@H](COc3ccc(NC(=O)CN(C)C)cc3C(=O)N2C)O1` gave XiGFP reactiv inactive.
Screening O=C(N=C1N=C2C=CC(Br)=CN2Cc2ccccc21)c1ccc([N+](=O)[O-])cc1[N+](=O)[O-] returned CASP6 VEID inh inactive, XiGFP reactiv inactive, MITF act inactive, NSD2 inh inactive and Wnt act 55.6.
For C/C(=N\NC(=O)c1ccc(N)cc1)C1CC1 the results were CASP6 VEID inh inactive, XiGFP reactiv inactive, MITF act inactive, NSD2 inh inactive and Wnt act inactive.
`CCCN(C)C[C@H]1Oc2ncc(-c3ccccc3)cc2C(=O)N([C@H](C)CO)C[C@H]1C` gave CASP6 VEID inh inactive, esBAF inh inactive and XiGFP reactiv inactive.
For CC(=O)c1c(C)[nH]c(C(=O)OCc2ccccc2)c1C the results were CASP6 VEID inh inactive, esBAF inh 39.9, XiGFP reactiv inactive, MITF act inactive, NSD2 inh inactive and Wnt act inactive.
`C#CCn1c(=NC(=O)c2ccc(Cl)s2)sc2cccc(OC)c21` gave CASP6 VEID inh inactive, esBAF inh 50, XiGFP reactiv inactive, MITF act inactive and Wnt act inactive.
Screening COc1ccc(NC(=O)Nc2ccc3c(c2)C(=O)N([C@H](C)CO)C[C@H](C)[C@@H](CN(C)Cc2ccccc2)O3)cc1 returned CASP6 VEID inh inactive, esBAF inh inactive and XiGFP reactiv inactive.
`Cn1c(-c2ccccc2F)cc2onc(-c3ccccc3)c2c1=O` gave CASP6 VEID inh inactive, esBAF inh inactive, XiGFP reactiv inactive, MITF act inactive and Wnt act inactive.
For O=[N+]([O-])c1ccccc1N/N=C\c1ccccc1F the results were CASP6 VEID inh inactive, esBAF inh 63.3, XiGFP reactiv inactive, MITF act inactive, NSD2 inh inactive and Wnt act 57.0.
`O=C(Nc1ccc(Cl)c(-c2nc3ccccc3[nH]2)c1)c1ccc2c(c1)OCO2` gave XiGFP reactiv inactive, MITF act inactive, NSD2 inh inactive and Wnt act inactive.
Screening CCCCCCCOC(=O)c1ccc(OC(=O)c2cccnc2)cc1 returned esBAF inh inactive, MITF act inactive and NSD2 inh inactive.
O=C(Nc1cccc(-c2cn3c(n2)SCC3)c1)c1ccc2c(c1)OCO2 was read as CASP6 VEID inh inactive, esBAF inh 49.3, XiGFP reactiv inactive, MITF act inactive, NSD2 inh inactive and Wnt act inactive.
For Cc1noc(C)c1NC(=O)Nc1ccc2c(c1)CC(=O)N([C@@H](C)CO)C[C@H](C)[C@@H](CN(C)Cc1ccccc1)O2 the results were CASP6 VEID inh inactive, esBAF inh inactive and XiGFP reactiv inactive.
For NC1=NC(=Nc2ccccc2)c2ccccc21 the results were esBAF inh inactive, MITF act inactive, NSD2 inh inactive and Wnt act inactive.
For O=[N+]([O-])c1ccccc1N/N=C\c1ccccc1Cl the results were esBAF inh 62.3, MITF act inactive and NSD2 inh inactive.
`Cc1cc(N2CCC(C(N)=O)CC2)nc(-c2ccccc2)n1` gave esBAF inh inactive and NSD2 inh inactive.

High-throughput results: PubChem, Broad Institute
